Results on eleven molecules are retold here after ChEMBL document CHEMBL2331367, “Alkaloids from Microcos paniculata with cytotoxic and nicotinic receptor antagonistic activities” (J Nat Prod, 2013).

Activity calls are given as the source filed them. The rule behind the calls is not given here. Some results are limits rather than exact numbers.

The target of data set [1] is Neuronal acetylcholine receptor; alpha4/beta2 (Homo sapiens) (UniProt P17787+P43681). Briefly: Antagonist activity at human recombinant alpha4beta2 nAChR expressed in human HEKtsA201 cells assessed as inhibition of epibatidine-stimulated calcium accumulation at 10 uM pretreated and cotreated with epibatidine by fluorescence plate reader analysis. In kind it is cell-based. The method, boiled down: (§1)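 HEKtsA201 cells stably expressing human α3β4 or α4β2 nAChR, plated 2.0–2.3×10^5/well on poly-L-ornithine 24 h before assay; loaded with Calcium 5 NW dye in HEPES-buffered Krebs, 1 h room temperature. Compound (10 μM) added at 20 s, then 1 μM epibatidine at 60 s while compound remained. Fluorescence (ex 485/em 525 nm) recorded 120 s; net response expressed as % of epibatidine control; triplicates.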

The target of data set [2] is Neuronal acetylcholine receptor; alpha3/beta4 (Homo sapiens) (UniProt P30926+P32297). Briefly: Antagonist activity at human recombinant alpha3beta4 nAChR expressed in human HEKtsA201 cells assessed as inhibition of epibatidine-stimulated calcium accumulation at 10 uM pretreated and cotreated with epibatidine by fluorescence plate reader analysis. In kind it is cell-based. The method, boiled down:
as §1

Another data set has as its system HT-29. Briefly: Cytotoxicity against human HT-29 cells assessed as inhibition of cell proliferation after 3 days by SRB assay. The conditions noted are these: HT-29, 72 h. In kind it is functional, cell-based. (Sulforhodamine B stains cellular protein and so reports cell mass.)
Data set [3] in a line: Cytotoxicity against human CCD-112CoN cells assessed as inhibition of cell proliferation after 3 days by SRB assay. In kind it is cell-based. The conditions noted are these: 72 h. In a few lines:
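CCD-112CoN normal human colon cells grown in MEME with 10% FBS, pyruvate, non-essential amino acids, 37 °C 5% CO2; used ~70% confluent, 7,600 cells/well. Serial dilutions added in triplicate (10% DMSO vehicle), incubated 3 days; cells TCA-fixed, stained with 0.4% sulforhodamine B, dye solubilized in 10 mM Tris, absorbance 515 nm; IC50 by non-linear regression.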

The nature of data set [4]: Selectivity ratio of IC50 for human CCD-112CoN cells to IC50 for human HT29 cells. The conditions noted are these: CCD-112CoN cells and HT29 cells, read-out: Ratio IC50. In kind it is ADME, cell-based, HT-29.

In the case of `COc1ccc(CCNC(=O)/C=C/c2ccc(O)c(O)c2)cc1`, the inhibition in data set [1] came out at 21.8%; in data set [2], 14%. Moreover, the IC50 with HT-29 is greater than 10 µM.
With `CCCC/C=C/C=C/C=C/[C@@H]1CC[C@@H](OC(C)=O)[C@H](C)N1C`, in data set [1], the inhibition was 44.1%. In the data set with HT-29, the IC50 is greater than 10 µM.
As to `CCCC/C=C/C=C/C=C/[C@@H]1CC[C@@H](O)[C@H](C)N1`, the inhibition in data set [1] amounted to 59%; in data set [2], 53%.
For the molecule `CNC1(C)C2CCC(C2)C1(C)C` (centres undefined), the inhibition was found to be 91.8% in data set [1] and 88.3% in data set [2].
On the same counts, the results for `COc1cc2c3cc1Oc1cc(ccc1O)C[C@@H]1c4c(cc(OC)c(O)c4Oc4ccc(cc4)C[C@@H]3N(C)CC2)CC[N+]1(C)C` are 61% and 54%.
In the same order, the values of `O=C(OCC1CCCN(CCCc2ccccc2)C1)c1ccccc1-c1ccccc1` (centres undefined) are 39% and “inactive”.
On to `O=C1c2ccccc2-c2c3c(cc4ccnc1c24)OCO3` [LIRIODENINE], for which the inhibition in data set [1] came out at 13.3%; in data set [2], 19.3%. For the same molecule, in the data set with HT-29, the IC50 was greater than 10 µM.
In the case of `CCCC/C=C/C=C/C=C/[C@@H]1CC[C@@H](O)[C@H](C)N1C` [MICROGREWIAPINE A], the inhibition in data set [1] is 74%; in data set [2] it was 58.2%. In addition, the IC50 in data set [3] amounted to 30.4 µM; in the data set on HT-29, 6.8 µM. Also, the selectivity ratio in data set [4] came to 4.
Turning to `CCCC/C=C/C=C/C=C/[C@@H]1CC[C@@H](O)[C@H](C)[N+]1(C)[O-]` (some centres undefined) [MICROGREWIAPINE B], the inhibition in data set [1] worked out at 79.3%; in data set [2] it was 82.7%. Moreover, the IC50 in the data set on HT-29 was greater than 10 µM.
In the same order, the values of `CCCC/C=C/C=C/C=C/[C@@H]1CC[C@H](O)[C@H](C)[N+]1(C)[O-]` (some centres undefined) [MICROGREWIAPINE C] are 67.3%, 82.8% and greater than 10 µM.
Consider `CC(=O)O[C@H]1C(=O)[C@@]2(C)[C@H]([C@H](OC(=O)c3ccccc3)[C@]3(O)C[C@H](OC(=O)[C@H](O)[C@@H](NC(=O)c4ccccc4)c4ccccc4)C(C)=C1C3(C)C)[C@]1(OC(C)=O)CO[C@@H]1C[C@@H]2O` [PACLITAXEL], for which the values for the IC50 (in data set [3]; in the data set with HT-29) were 23 µM and 0.001 µM, respectively.

As a reminder, the inhibition is the drop in the measured response relative to a control, in per cent. One may read the IC50 as the concentration that gives 50% inhibition.
